Measured values published in ChEMBL document CHEMBL4049392, “New azole derivatives showing antimicrobial effects and their mechanism of antifungal activity by molecular modeling studies” (Eur J Med Chem, 2017).
Values after ≈ are worked out from the molar mass of the structure shown.

Tests used:
Format in all cases: functional
[1] = tested on: Candida albicans; test: Anti-fungal activity against Candida albicans ATCC 90028 after 48 hrs by broth microdilution method; settings: ATCC 90028, 48 h
Method in brief: (§1)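 CLSI broth microdilution in RPMI 1640 (with glutamine, without bicarbonate) buffered to pH 7.0 with MOPS. Inoculum was prepared from 24 h Sabouraud dextrose agar subcultures, final 0.5 to 2.5 10^3 cfu/mL. Twofold dilutions were made from DMSO stocks. Incubated 35 °C for 48 h. MIC was the lowest concentration with no visible growth; for the fluconazole reference, MIC was taken at about 80% growth inhibition versus control.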

[2] = tested on: Pichia kudriavzevii; test: Anti-fungal activity against Candida krusei ATCC 6258 after 48 hrs by broth microdilution method; settings: ATCC 6258, 48 h; method in brief: as §1
[3] = tested on: Candida parapsilosis; test: Anti-fungal activity against Candida parapsilosis ATCC 90018 after 48 hrs by broth microdilution method; settings: Lodderomyces parapsilosis, ATCC 90018, 48 h; method in brief: as §1
[4] = tested on: Staphylococcus aureus; test: Antibacterial activity against Staphylococcus aureus ATCC 29213 after 18 to 24 hrs by broth microdilution method
Method in brief: (§2)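 CLSI broth microdilution in Mueller Hinton broth, with inoculum from 24 h Mueller Hinton agar subcultures, final about 5 10^5 cfu/mL. Compounds were dissolved in DMSO and tested as twofold dilutions in wells. Plates were incubated at 35 °C for 18–24 h. MIC was read as the lowest concentration completely inhibiting visible growth. Ciprofloxacin was the reference.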

[5] = tested on: Enterococcus faecalis; test: Antibacterial activity against Enterococcus faecalis ATCC 29212 after 18 to 24 hrs by broth microdilution method; method in brief: as §2
[6] = tested on: Escherichia coli; test: Antibacterial activity against Escherichia coli ATCC 25922 after 18 to 24 hrs by broth microdilution method; method in brief: as §2
[7] = tested on: Pseudomonas aeruginosa; test: Antibacterial activity against Pseudomonas aeruginosa ATCC 27853 after 18 to 24 hrs by broth microdilution method; method in brief: as §2
[8] = tested on: Nakaseomyces glabratus; test: Anti-fungal activity against drug-resistant Candida glabrata after 48 hrs by broth microdilution method
Method in brief: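 Clinical resistant C. glabrata isolate, stored frozen in glycerol and subcultured twice on Sabouraud dextrose agar. CLSI broth microdilution in RPMI 1640 (glutamine, no bicarbonate) buffered to pH 7.0 with MOPS. Inoculum from 24 h subcultures, final 0.5 to 2.5 x10^3 cfu/mL. DMSO-dissolved compounds in twofold dilutions, 35 C for 48 h. MIC is the lowest concentration giving complete visual growth inhibition; fluconazole reference read at about 80% inhibition.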

## OC(Cn1ccnc1)c1ccccc1 (stereo not drawn)
[1]
  MIC: 256 µg/mL (≈ 1360 µM)
[2]
  MIC: 256 µg/mL (≈ 1360 µM)
[3]
  MIC: 256 µg/mL (≈ 1360 µM)
[4]
  MIC: 1020 µg/mL (≈ 5440 µM)
[5]
  MIC: 512 µg/mL (≈ 2720 µM)
[6]
  MIC: 512 µg/mL (≈ 2720 µM)
[7]
  MIC: 512 µg/mL (≈ 2720 µM)

## OC(Cn1ccnc1)c1ccc(Cl)cc1 (stereo not drawn)
[1]
  MIC: 128 µg/mL (≈ 575 µM)
[2]
  MIC: 256 µg/mL (≈ 1150 µM)
[3]
  MIC: 128 µg/mL (≈ 575 µM)
[4]
  MIC: 64 µg/mL (≈ 287 µM)
[5]
  MIC: 128 µg/mL (≈ 575 µM)
[6]
  MIC: 256 µg/mL (≈ 1150 µM)
[7]
  MIC: 256 µg/mL (≈ 1150 µM)

## CC(=O)OC(Cn1ccnc1)c1ccccc1.Cl (stereo not drawn)
[1]
  MIC: 128 µg/mL
[2]
  MIC: 128 µg/mL
[3]
  MIC: 64 µg/mL
[4]
  MIC: 1020 µg/mL
[5]
  MIC: 256 µg/mL
[6]
  MIC: 512 µg/mL
[7]
  MIC: 256 µg/mL

## CCCC(CCC)C(=O)OC(Cn1ccnc1)c1ccc(Cl)cc1.Cl (stereo not drawn)
[1]
  MIC: 128 µg/mL
[2]
  MIC: 64 µg/mL
[3]
  MIC: 64 µg/mL
[4]
  MIC: 1020 µg/mL
[5]
  MIC: 32 µg/mL
[6]
  MIC: 512 µg/mL
[7]
  MIC: 256 µg/mL

## CC(=O)CCC(=O)OC(Cn1ccnc1)c1ccc(Cl)cc1.Cl (stereo not drawn)
[1]
  MIC: 64 µg/mL
[2]
  MIC: 32 µg/mL
[3]
  MIC: 16 µg/mL
[4]
  MIC: 512 µg/mL
[5]
  MIC: 256 µg/mL
[6]
  MIC: 512 µg/mL
[7]
  MIC: 256 µg/mL

## Cl.O=C(Cc1ccccc1)OC(Cn1ccnc1)c1ccccc1 (stereo not drawn)
[1]
  MIC: 64 µg/mL
[2]
  MIC: 128 µg/mL
[3]
  MIC: 32 µg/mL
[4]
  MIC: 128 µg/mL
[5]
  MIC: 64 µg/mL
[6]
  MIC: 512 µg/mL
[7]
  MIC: 128 µg/mL

## CC(=O)CCC(=O)OC(Cn1ccnc1)c1ccccc1.Cl (stereo not drawn)
[1]
  MIC: 256 µg/mL
[2]
  MIC: 256 µg/mL
[3]
  MIC: 256 µg/mL
[4]
  MIC: 512 µg/mL
[5]
  MIC: 128 µg/mL
[6]
  MIC: 512 µg/mL
[7]
  MIC: 256 µg/mL

## CCC(=O)OC(Cn1ccnc1)c1ccccc1.Cl (stereo not drawn)
[1]
  MIC: 64 µg/mL
[2]
  MIC: 32 µg/mL
[3]
  MIC: 8 µg/mL
[4]
  MIC: 1020 µg/mL
[5]
  MIC: 128 µg/mL
[6]
  MIC: 512 µg/mL
[7]
  MIC: 256 µg/mL

## Cl.O=C(CCC(=O)c1ccccc1)OC(Cn1ccnc1)c1ccccc1 (stereo not drawn)
[1]
  MIC: 16 µg/mL
[2]
  MIC: 128 µg/mL
[3]
  MIC: 32 µg/mL
[4]
  MIC: 128 µg/mL
[5]
  MIC: 64 µg/mL
[6]
  MIC: 512 µg/mL
[7]
  MIC: 256 µg/mL

## C/C=C/C=C/C(=O)OC(Cn1ccnc1)c1ccccc1.Cl (stereo not drawn)
[1]
  MIC: 32 µg/mL
[2]
  MIC: 32 µg/mL
[3]
  MIC: 8 µg/mL
[4]
  MIC: 512 µg/mL
[5]
  MIC: 64 µg/mL
[6]
  MIC: 512 µg/mL
[7]
  MIC: 256 µg/mL

## CCCC(=O)OC(Cn1ccnc1)c1ccccc1.Cl (stereo not drawn)
[1]
  MIC: 64 µg/mL
[2]
  MIC: 32 µg/mL
[3]
  MIC: 16 µg/mL
[4]
  MIC: 512 µg/mL
[5]
  MIC: 128 µg/mL
[6]
  MIC: 512 µg/mL
[7]
  MIC: 256 µg/mL

## Cl.O=C(OC(Cn1ccnc1)c1ccccc1)C1CCCCC1 (stereo not drawn)
[1]
  MIC: 16 µg/mL
[2]
  MIC: 128 µg/mL
[3]
  MIC: 16 µg/mL
[4]
  MIC: 64 µg/mL
[5]
  MIC: 32 µg/mL
[6]
  MIC: 512 µg/mL
[7]
  MIC: 256 µg/mL

## Cl.O=C(OC(Cn1ccnc1)c1ccccc1)c1ccccc1 (stereo not drawn)
[1]
  MIC: 32 µg/mL
[2]
  MIC: 64 µg/mL
[3]
  MIC: 32 µg/mL
[8]
  MIC: > 32 µg/mL
[4]
  MIC: 64 µg/mL
[5]
  MIC: 64 µg/mL
[6]
  MIC: 256 µg/mL
[7]
  MIC: 256 µg/mL

## CC(=O)OC(Cn1ccnc1)c1ccc(Cl)cc1.Cl (stereo not drawn)
[1]
  MIC: 64 µg/mL
[2]
  MIC: 32 µg/mL
[3]
  MIC: 8 µg/mL
[4]
  MIC: 256 µg/mL
[5]
  MIC: 256 µg/mL
[6]
  MIC: 512 µg/mL
[7]
  MIC: 256 µg/mL

## CCCC(CCC)C(=O)OC(Cn1ccnc1)c1ccccc1.Cl (stereo not drawn)
[1]
  MIC: 32 µg/mL
[2]
  MIC: 32 µg/mL
[3]
  MIC: 32 µg/mL
[8]
  MIC: > 32 µg/mL
[4]
  MIC: 16 µg/mL
[5]
  MIC: 32 µg/mL
[6]
  MIC: 512 µg/mL
[7]
  MIC: 256 µg/mL

## Cl.O=C(CCCc1ccccc1)OC(Cn1ccnc1)c1ccccc1 (stereo not drawn)
[1]
  MIC: 4 µg/mL
[2]
  MIC: 32 µg/mL
[3]
  MIC: 4 µg/mL
[8]
  MIC: > 32 µg/mL
[4]
  MIC: 8 µg/mL
[5]
  MIC: 128 µg/mL
[6]
  MIC: 1020 µg/mL
[7]
  MIC: 256 µg/mL

## O=C(O)c1cn(C2CC2)c2cc(N3CCNCC3)c(F)cc2c1=O [CIPROFLOXACIN]
[4]
  MIC: 0.5 µg/mL (≈ 1.51 µM)
[5]
  MIC: 1.5 µg/mL (≈ 4.53 µM)
[6]
  MIC: 0.005 µg/mL (≈ 0.0151 µM)
[7]
  MIC: 1.5 µg/mL (≈ 4.53 µM)

## OC(Cn1cncn1)(Cn1cncn1)c1ccc(F)cc1F [FLUCONAZOLE]
[1]
  MIC: 0.25 µg/mL (≈ 0.816 µM)
[2]
  MIC: 16 µg/mL (≈ 52.2 µM)
[3]
  MIC: 0.25 µg/mL (≈ 0.816 µM)
[8]
  MIC: 32 µg/mL (≈ 104 µM)
